Assay results published in PubChem BioAssay AID463073 (The Scripps Research Institute Molecular Screening Center, 2010).
Hit rate of the full screen: of about 2,000 compounds, about 10 (0.5%) were called active. This is one part of a sample in which actives are shown more often than they occur. Values without a mark were called inactive.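 How the source made its calls: active means inhibition above 30%; inactive means the rest.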

biological target: Protein-arginine deiminase type-4 (Homo sapiens) (UniProt Q9UM07); experiment: blockers of protein arginine deiminase 4 – biochemical, fluorescence polarization, primary screen (AID 463073); details: recombinant PAD4, RFA probe fluorescence polarization; at 5 µM; hits give high values;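 further: 0% = PAD4 with DMSO and 100% = wells lacking PAD4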
Summary of the method: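 System: recombinant PAD4. Amount: PAD4 at 2 µM in dispensed buffer, before additions. Doses: single 5 µM final compound concentration. Timing: 30 min 25 °C preincubation, 5 h 37 °C labeling. Benchmarks: wells lacking PAD4 as full-inhibition control. Repeats: single well per compound. Measured by: FP, ex 525 nm, em 598 nm.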

Chain of Protein-arginine deiminase type-4 (Homo sapiens) (Q9UM07 whole entry, looked up): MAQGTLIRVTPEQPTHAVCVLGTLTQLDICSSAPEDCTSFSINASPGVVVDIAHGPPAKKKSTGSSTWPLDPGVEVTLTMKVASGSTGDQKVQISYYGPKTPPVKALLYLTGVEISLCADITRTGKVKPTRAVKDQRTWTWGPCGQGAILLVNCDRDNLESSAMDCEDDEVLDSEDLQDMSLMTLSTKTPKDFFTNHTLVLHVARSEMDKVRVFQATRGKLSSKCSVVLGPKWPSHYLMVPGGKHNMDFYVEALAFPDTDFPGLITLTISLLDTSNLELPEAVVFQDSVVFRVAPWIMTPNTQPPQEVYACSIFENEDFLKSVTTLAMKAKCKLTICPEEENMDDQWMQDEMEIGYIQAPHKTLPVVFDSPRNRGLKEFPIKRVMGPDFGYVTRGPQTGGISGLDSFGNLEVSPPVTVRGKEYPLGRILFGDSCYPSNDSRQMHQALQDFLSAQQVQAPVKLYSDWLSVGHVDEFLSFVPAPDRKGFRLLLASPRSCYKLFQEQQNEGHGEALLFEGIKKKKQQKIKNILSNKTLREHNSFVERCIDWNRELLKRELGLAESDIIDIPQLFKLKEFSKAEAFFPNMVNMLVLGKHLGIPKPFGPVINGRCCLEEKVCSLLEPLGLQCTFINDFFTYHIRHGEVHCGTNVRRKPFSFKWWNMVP

Compound | inhibition
C[C@]12CCC(=O)C=C1CC[C@@H]1[C@@H]2C(=O)C[C@]2(C)C(=O)CC[C@@H]12 | 3.91%
O=C1C(=O)c2ccccc2-c2ccccc21 | 94.3% (active)
CC1CCC[C@H](O)CCCCCc2cc(O)cc(O)c2C(=O)O1 (stereo not given in full) | 2.98%
O=C1C=Cc2ccccc2C1=O | 6.7%
CN1C2CCC1CC(OC(=O)CCN1CCCC1)C2 (stereo not given) | 0.67%
CC(C)[C@@]1(NC(=O)[C@@H]2C[C@@H]3c4cccc5[nH]cc(c45)C[C@H]3N(C)C2)O[C@@]2(O)[C@@H]3CCCN3C(=O)[C@H](Cc3ccccc3)N2C1=O | 4.69%
COc1ccc(Cc2nccc3cc(OC)c(OC)cc23)cc1OC | 74.4% (active)
O=Cc1cn(Cc2ccc(F)cc2)c2ccccc12 | 0.18%
C[C@H]1CCCC(=O)CCC/C=C/c2cc(O)cc(O)c2C(=O)O1 | 0.58%
C[C@H]1CC[C@@]2(C)[C@@H](CC[C@@H]3[C@@H]2CC[C@]2(C)[C@@H](O)CC[C@@H]32)C1 | 5.74%
